Measurements as given in ChEMBL document CHEMBL3352788, “Characterization of selective exosite-binding inhibitors of matrix metalloproteinase 13 that prevent articular cartilage degradation in vitro” (J Med Chem, 2014).
One block for each compound: values may come before it.

Tests used:
Assay type in all cases: ADME
CYP2C9 = CYP2C9 (Homo sapiens, UniProt P11712); test: Inhibition of CYP2C9 (unknown origin) using diclofenac substrate at 2.5 uM; conditions: probe diclofenac
Procedure, shortened: (§1)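 Human liver microsomes with probe substrate and an NADPH-regenerating system in 0.1 M potassium phosphate pH 7.4 at 37 °C, run in duplicate. Inhibitor at 0–20 μM (0–2.5 μM for one compound), eight concentrations. Reactions were stopped with acetonitrile/formic acid containing isotope-labelled internal standard, and metabolite area ratios were compared with and without inhibitor. IC50 was taken by linear interpolation between bracketing concentrations.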

CYP3A4 = CYP3A4 (Homo sapiens, UniProt P08684); test: Inhibition of CYP3A4 (unknown origin) using midazolam substrate at 2.5 uM; conditions: probe midazolam; procedure, shortened: as §1
CYP2D6 = CYP2D6 (Homo sapiens, UniProt P10635); test: Inhibition of CYP2D6 (unknown origin) using dextromethophan substrate at 2.5 uM; conditions: probe dextromethophan; procedure, shortened: as §1
CYP2C8 = CYP2C8 (Homo sapiens, UniProt P10632); test: Inhibition of CYP2C8 (unknown origin) using amodiaquine substrate at 2.5 uM; conditions: probe amodiaquine; procedure, shortened: as §1
Cytochrome P450 1A2 = molecular target: T1, Cytochrome P450 1A2 (Homo sapiens, UniProt P05177); test: (§2) Inhibition of CYP1A2 (unknown origin) using tacrin substrate at 20 uM; conditions: 20 µM; procedure, shortened: as §1
T1 sequence (P05177 whole entry): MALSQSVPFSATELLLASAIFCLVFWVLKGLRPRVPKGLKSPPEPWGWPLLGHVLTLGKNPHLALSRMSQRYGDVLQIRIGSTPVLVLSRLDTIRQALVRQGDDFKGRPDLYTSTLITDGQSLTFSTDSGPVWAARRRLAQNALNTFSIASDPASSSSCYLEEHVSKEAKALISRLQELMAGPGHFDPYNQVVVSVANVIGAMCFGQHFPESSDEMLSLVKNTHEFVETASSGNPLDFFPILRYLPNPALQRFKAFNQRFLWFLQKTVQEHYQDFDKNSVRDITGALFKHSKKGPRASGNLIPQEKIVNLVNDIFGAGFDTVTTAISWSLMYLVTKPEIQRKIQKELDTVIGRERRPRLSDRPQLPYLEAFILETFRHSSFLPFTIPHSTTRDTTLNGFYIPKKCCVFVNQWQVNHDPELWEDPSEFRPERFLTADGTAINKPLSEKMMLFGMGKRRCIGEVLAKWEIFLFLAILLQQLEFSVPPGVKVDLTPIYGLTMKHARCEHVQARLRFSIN

Cytochrome P450 2B6 = molecular target: T2, Cytochrome P450 2B6 (Homo sapiens, UniProt P20813); test: Inhibition of CYP2B6 (unknown origin) using bupropion substrate at 20 uM; conditions: 20 µM; procedure, shortened: as §1
T2 sequence (P20813 whole entry): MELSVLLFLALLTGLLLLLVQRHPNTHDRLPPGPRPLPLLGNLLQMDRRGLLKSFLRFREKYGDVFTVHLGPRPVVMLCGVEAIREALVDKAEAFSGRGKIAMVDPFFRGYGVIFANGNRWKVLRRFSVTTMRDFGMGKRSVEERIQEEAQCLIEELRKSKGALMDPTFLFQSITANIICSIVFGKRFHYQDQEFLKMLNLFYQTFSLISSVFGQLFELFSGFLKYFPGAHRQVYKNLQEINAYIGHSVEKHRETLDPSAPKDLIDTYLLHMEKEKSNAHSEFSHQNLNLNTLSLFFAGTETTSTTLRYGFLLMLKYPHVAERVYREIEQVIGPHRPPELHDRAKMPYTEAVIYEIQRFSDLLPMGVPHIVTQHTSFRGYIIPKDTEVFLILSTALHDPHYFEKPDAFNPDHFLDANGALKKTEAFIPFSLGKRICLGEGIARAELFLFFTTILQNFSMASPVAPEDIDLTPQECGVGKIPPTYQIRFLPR

CYP1A2 = CYP1A2 (Homo sapiens, UniProt P05177); test: as §2; conditions: probe tacrin; procedure, shortened: as §1

Sequence of CYP2C8 (P10632 whole entry): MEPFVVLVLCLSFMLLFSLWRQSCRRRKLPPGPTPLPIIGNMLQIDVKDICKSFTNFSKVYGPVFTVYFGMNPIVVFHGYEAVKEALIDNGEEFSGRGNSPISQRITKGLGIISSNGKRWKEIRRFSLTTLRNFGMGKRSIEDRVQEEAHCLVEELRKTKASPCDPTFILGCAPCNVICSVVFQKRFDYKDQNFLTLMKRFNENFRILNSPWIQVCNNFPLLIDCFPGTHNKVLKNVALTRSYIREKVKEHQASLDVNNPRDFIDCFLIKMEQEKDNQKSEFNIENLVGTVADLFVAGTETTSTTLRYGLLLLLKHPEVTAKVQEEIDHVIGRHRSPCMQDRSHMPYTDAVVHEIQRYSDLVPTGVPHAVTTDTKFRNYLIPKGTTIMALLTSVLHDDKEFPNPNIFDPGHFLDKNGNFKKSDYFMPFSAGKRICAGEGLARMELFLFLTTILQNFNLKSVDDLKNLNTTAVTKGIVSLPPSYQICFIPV
Sequence of CYP2D6 (P10635 whole entry): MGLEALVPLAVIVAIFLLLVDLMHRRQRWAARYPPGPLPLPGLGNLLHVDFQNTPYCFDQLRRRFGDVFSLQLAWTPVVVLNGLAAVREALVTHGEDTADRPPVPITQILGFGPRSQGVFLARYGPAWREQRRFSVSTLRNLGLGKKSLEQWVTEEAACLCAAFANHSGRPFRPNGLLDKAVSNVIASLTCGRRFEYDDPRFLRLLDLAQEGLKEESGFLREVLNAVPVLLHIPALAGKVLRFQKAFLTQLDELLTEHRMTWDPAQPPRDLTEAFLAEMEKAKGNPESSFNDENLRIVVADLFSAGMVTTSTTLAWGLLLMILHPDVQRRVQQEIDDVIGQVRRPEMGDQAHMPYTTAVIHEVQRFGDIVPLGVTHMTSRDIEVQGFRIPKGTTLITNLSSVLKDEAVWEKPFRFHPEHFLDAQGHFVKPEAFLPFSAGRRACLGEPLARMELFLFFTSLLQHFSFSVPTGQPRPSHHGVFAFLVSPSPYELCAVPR
Sequence of CYP2C9 (P11712 whole entry): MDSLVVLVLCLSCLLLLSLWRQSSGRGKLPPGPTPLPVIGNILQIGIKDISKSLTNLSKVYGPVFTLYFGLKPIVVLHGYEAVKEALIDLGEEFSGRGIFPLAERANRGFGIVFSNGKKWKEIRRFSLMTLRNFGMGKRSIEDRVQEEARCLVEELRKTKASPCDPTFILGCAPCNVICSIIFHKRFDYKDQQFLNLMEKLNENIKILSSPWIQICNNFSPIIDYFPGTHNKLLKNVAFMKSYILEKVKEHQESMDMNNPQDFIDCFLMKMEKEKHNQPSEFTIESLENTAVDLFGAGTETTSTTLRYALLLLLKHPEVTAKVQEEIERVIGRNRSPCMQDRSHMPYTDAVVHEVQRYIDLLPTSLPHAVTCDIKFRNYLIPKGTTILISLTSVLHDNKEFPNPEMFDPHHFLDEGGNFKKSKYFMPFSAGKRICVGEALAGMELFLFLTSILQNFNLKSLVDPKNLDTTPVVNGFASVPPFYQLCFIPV
Sequence of CYP3A4 (P08684 whole entry): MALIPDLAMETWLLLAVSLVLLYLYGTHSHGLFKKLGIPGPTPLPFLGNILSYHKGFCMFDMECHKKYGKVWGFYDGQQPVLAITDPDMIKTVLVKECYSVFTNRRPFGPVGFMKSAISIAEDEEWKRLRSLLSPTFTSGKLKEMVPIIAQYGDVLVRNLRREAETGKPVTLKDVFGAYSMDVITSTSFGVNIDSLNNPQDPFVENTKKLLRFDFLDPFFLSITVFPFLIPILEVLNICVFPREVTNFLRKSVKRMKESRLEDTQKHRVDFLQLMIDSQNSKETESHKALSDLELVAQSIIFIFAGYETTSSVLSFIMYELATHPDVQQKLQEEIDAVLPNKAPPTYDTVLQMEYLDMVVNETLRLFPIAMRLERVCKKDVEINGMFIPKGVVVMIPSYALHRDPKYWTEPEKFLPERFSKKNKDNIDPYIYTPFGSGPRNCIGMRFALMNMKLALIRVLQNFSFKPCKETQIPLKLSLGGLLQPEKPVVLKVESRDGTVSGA

inhibition at 2.5 µM (CYP2C9): < 50% | inhibition at 2.5 µM (CYP3A4): < 50% | inhibition at 2.5 µM (CYP2D6): < 50% | inhibition at 2.5 µM (CYP2C8): < 50%
Compound: Cn1c(=O)n(Cc2ccc(C(=O)O)cc2)c(=O)c2cc(C#CCc3ccccc3)ccc21

inhibition (INH) (Cytochrome P450 1A2): > 10% | inhibition (INH) (Cytochrome P450 2B6): > 10%
Compound: Cc1cc(CNC(=O)c2cc(C(=O)NCc3ccc(F)c(C)c3)ncn2)ccc1F

Compound: COC(=O)c1ccc(CSc2nc3c(c(=O)[nH]2)CCC3)cc1
inhibition at 20 µM (CYP1A2): 29%
